Measurements taken from paper PMC3687671 (British Journal of Pharmacology, 2013).
Entries after “also recorded” stand apart in the source; their conditions may differ. Read-outs that look alike come from different tables or passages of the source.

How the values were obtained:
human CBS = target: T1, human CBS (Homo sapiens, UniProt P35520); assay: H2S production by purified recombinant GST-CBS; assay type: biochemical
T1 sequence (P35520 1-551): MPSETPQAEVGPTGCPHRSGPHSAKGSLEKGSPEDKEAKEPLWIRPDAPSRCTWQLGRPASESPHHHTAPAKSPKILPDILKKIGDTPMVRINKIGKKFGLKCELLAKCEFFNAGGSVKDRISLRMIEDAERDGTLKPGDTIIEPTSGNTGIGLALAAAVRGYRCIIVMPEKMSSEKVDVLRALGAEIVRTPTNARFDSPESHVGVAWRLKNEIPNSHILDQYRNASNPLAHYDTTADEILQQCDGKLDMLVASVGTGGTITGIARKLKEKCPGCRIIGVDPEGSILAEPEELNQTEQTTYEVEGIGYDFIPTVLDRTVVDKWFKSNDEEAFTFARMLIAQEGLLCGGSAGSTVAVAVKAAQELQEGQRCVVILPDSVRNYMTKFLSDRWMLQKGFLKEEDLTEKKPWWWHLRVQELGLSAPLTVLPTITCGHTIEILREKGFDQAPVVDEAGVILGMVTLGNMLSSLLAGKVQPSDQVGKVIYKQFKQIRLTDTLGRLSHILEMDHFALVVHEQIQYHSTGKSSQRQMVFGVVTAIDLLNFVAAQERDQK
In short: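 Human CBS was expressed as an N-terminal GST fusion in E. coli BL21(DE3) Codon Plus (0.3 mM δ-ALA, 0.1 mM IPTG, overnight at 30°C) and purified by GSH affinity. Each 100 μL reaction held 5 μg enzyme, 0.01 mM PLP, 1 mM L-cys, 1 mM homocysteine and 50 mM sodium phosphate pH 8.2. Test compound went in 15 min before substrate, then 60 min at 37°C. Stopped with ZnAc/TCA; methylene blue A655 against H2S standard curve; n = 9.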

human CSE = human CSE (Homo sapiens, UniProt P32929); assay: H2S production by purified recombinant GST-CSE; assay type: biochemical; conditions: for IC50: 10 μM PLP, 1 mM L-cys, inhibitor added 15 min before L-cys, 60 min, 37°C
In short: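 Human CSE was made as a GST fusion in E. coli BL21(DE3) Codon Plus (0.1 mM IPTG, overnight at 18°C) and GSH-affinity purified. Each 100 μL reaction held 5 μg enzyme, 0.01 mM PLP, 1 mM L-cys and 50 mM sodium phosphate pH 8.2. Test compound was preincubated 15 min before L-cys, then 60 min at 37°C. ZnAc then TCA; methylene blue absorbance at 655 nm read against H2S calibration; n = 9.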

rat aortic rings = assay: Isolated rat aortic ring assay; conditions: cumulative concentration-response
In short: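 Thoracic aortic rings (2–3 mm) from Sprague–Dawley rats (~300 g) were held in oxygenated Krebs–Henseleit at 37°C under 1 g resting tension, with isometric force recorded. Test compound was added 20 min before 1 μM phenylephrine. At the contraction plateau, cumulative L-cys concentration–response curves were run. At least four rings, each from a different rat; mean ± SEM.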

human CSE, sequence (P32929 whole entry, the tested form may be a part): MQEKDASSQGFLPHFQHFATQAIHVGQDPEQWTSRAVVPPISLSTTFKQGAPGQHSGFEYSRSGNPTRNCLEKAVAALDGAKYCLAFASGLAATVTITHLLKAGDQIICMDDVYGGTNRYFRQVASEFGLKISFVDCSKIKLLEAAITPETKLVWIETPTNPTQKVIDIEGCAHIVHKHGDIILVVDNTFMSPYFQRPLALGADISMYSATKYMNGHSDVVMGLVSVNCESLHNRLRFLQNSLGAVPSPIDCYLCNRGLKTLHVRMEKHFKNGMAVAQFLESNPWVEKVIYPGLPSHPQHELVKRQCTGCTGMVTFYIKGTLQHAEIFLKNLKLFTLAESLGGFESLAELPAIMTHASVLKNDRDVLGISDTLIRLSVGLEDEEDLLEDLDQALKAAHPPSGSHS

C#CCN(C)Cc1ccccc1 [Pargyline, pargyline]
CBS H2S production (% of control) (human CBS; 0.1 mM compound): 74.0 ± 12.8 % of control | CBS H2S production (% of control) (human CBS; 1 mM compound): 90.1 ± 14.3 % of control | Effect on CBS activity (human CBS; 0.1 and 1 mM (Table 2)): failed to significantly reduce CSE or CBS activity | CSE H2S production (% of control) (human CSE; 0.1 mM compound): 96.7 ± 7.1 % of control | CSE H2S production (% of control) (human CSE; 1 mM compound): 81.7 ± 12.5 % of control | Effect on CSE activity (human CSE; 0.1 and 1 mM (Table 2)): failed to significantly reduce CSE or CBS activity

N[C@H](CS)C(=O)O [D-cysteine]
Relaxation of phenylephrine-contracted aortic rings (rat aortic rings): but not D-cysteine, led to a concentration-dependent relaxation

NO [HA, hydroxylamine]
Inhibition of CBS (human CBS; 100 μM): approximately 30% | Inhibition of CSE activity (human CSE; 5 μM): approximately 60% | Inhibition of CSE activity (human CSE; 50 μM): abolished CSE activity | Selectivity towards CSE versus CBS (human CSE; IC50 CBS / IC50 CSE): 60 fold | IC50 (human CSE; read-out: CSE, IC50, 5 μg CSE): 4.83 ± 0.31 µM

C[Se]C[C@H](N)C(=O)O [Methylseleno-cysteine, methylselenocysteine]
CBS H2S production (% of control) (human CBS; 0.1 mM compound): 95.5 ± 2.1 % of control | CBS H2S production (% of control) (human CBS; 1 mM compound): 79.2 ± 5.1 % of control | Effect on CBS activity (human CBS; 0.1 and 1 mM (Table 2)): did not inhibit the activity of neither CBS nor CSE | CSE H2S production (% of control) (human CSE; 0.1 mM compound): 85.5 ± 4.4 % of control | CSE H2S production (% of control) (human CSE; 1 mM compound): 79.7 ± 4.3 % of control | Effect on CSE activity (human CSE; 0.1 and 1 mM (Table 2)): did not inhibit the activity of neither CBS nor CSE

NCCO/C=C/[C@H](N)C(=O)O [AVG, aminoethoxyvinylglycine]
Effect on CBS activity (human CBS; up to 1 mM): Neither PAG nor AVG had any effect on CBS activity; also recorded: failed to reduce CBS activity | IC50 (human CSE; CSE, IC50, 5 μg CSE): 1 ± 0.1 µM

N[C@H](C(=O)O)C(F)(F)F [Trifluoroalanine, trifluoroalanine]
Potency on CBS relative to HA (human CBS): fourfold | Selectivity for CBS (fold lower IC50 for CBS versus CSE) (human CBS; IC50 CSE / IC50 CBS): fourfold | IC50 (human CSE; read-out: CSE, IC50, 5 μg CSE): 289 ± 7 µM

N[C@@H](CS)C(=O)O [L-cys, L-cysteine]
Relaxation of phenylephrine-contracted aortic rings (rat aortic rings): led to a concentration-dependent relaxation

N[C@@H]1CON=C1O [D-Cycloserine, D-cycloserine]
CBS H2S production (% of control) (human CBS; 0.1 mM compound): 94.2 ± 20.5 % of control | CBS H2S production (% of control) (human CBS; 1 mM compound): 80.6 ± 21.0 % of control | CSE H2S production (% of control) (human CSE; 0.1 mM compound): 83.3 ± 19.2 % of control | Effect on CSE activity (human CSE; 1 mM): showed a tendency to reduce CSE activity | CSE H2S production (% of control) (human CSE; 1 mM compound): 73.3 ± 18.6 % of control

C#CCOc1ccc(N)cc1C(=O)NCCCC [Parsalmide]
CBS H2S production (% of control) (human CBS; 0.1 mM compound): 88.4 ± 7.4 % of control | CBS H2S production (% of control) (human CBS; 1 mM compound): 93.8 ± 9.9 % of control | Effect on CBS activity (human CBS; 0.1 and 1 mM (Table 2)): failed to significantly reduce CSE or CBS activity | CSE H2S production (% of control) (human CSE; 0.1 mM compound): 86.7 ± 17.8 % of control | CSE H2S production (% of control) (human CSE; 1 mM compound): 76.7 ± 11.3 % of control | Effect on CSE activity (human CSE; 0.1 and 1 mM (Table 2)): failed to significantly reduce CSE or CBS activity

CCN(CC)/[N+]([O-])=N/O.CCNCC [DEA/NO, diethylamine NONOate]
Effect on CBS activity (human CBS; NO donor, up to 250 μM): did not affect CBS activity; also recorded: CBS was resistant | Inhibition of CSE activity (human CSE; 5 μM): did not inhibit CSE activity | Maximal inhibition of CSE activity (human CSE; 250 μM): 75% | Effect on CSE activity (human CSE; NO donor, concentration-response): concentration dependently attenuated CSE activity

NNC(=O)c1ccncc1 [Isoniazid, isoniazid]
CBS H2S production (% of control) (human CBS; 0.1 mM compound): 86.4 ± 9.4 % of control | CBS H2S production (% of control) (human CBS; 1 mM compound): 88.4 ± 2.1 % of control | CSE H2S production (% of control) (human CSE; 0.1 mM compound): 93.3 ± 23.0 % of control | Effect on CSE activity (human CSE; 1 mM): showed a tendency to reduce CSE activity
